Data set [1] addresses DNA-directed RNA polymerase, mitochondrial (Homo sapiens) (UniProt O00411). As to the kind of experiment: Inhibition of mitochondrial RNA polymerase (unknown origin) assessed as inhibition of single nucleotide incorporation. Particulars: concentration not given here. The essentials:
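Reactions started with 500 μM (final) natural NTP or NTP analog. Time-point aliquots were quenched in EDTA/formamide, heated to 65 °C, resolved on 20% polyacrylamide/8 M urea gels, and product formation quantified by phosphorimaging.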

The nature of data set [2]: Toxicity in po dosed Sprague-Dawley rat assessed as necrosis in organs administered qd for 7 days. It counts as organism-based. As to conditions: in vivo.
Data set [3] concerns Rattus norvegicus. As to the kind of experiment: Toxicity in Sprague-Dawley rat assessed as death at 20 to 40 mg/kg, po qd for 7 days. On the set-up: dose 20-40 mg/kg, route oral. It counts as organism-based. Particulars: in vivo, 168 h.

These results are taken from ChEMBL document CHEMBL3120104, “Discovery of the first C-nucleoside HCV polymerase inhibitor (GS-6620) with demonstrated antiviral response in HCV infected patients” (J Med Chem, 2014).

The structures appear in SMILES notation.

Chain of DNA-directed RNA polymerase, mitochondrial (Homo sapiens) (O00411 whole entry): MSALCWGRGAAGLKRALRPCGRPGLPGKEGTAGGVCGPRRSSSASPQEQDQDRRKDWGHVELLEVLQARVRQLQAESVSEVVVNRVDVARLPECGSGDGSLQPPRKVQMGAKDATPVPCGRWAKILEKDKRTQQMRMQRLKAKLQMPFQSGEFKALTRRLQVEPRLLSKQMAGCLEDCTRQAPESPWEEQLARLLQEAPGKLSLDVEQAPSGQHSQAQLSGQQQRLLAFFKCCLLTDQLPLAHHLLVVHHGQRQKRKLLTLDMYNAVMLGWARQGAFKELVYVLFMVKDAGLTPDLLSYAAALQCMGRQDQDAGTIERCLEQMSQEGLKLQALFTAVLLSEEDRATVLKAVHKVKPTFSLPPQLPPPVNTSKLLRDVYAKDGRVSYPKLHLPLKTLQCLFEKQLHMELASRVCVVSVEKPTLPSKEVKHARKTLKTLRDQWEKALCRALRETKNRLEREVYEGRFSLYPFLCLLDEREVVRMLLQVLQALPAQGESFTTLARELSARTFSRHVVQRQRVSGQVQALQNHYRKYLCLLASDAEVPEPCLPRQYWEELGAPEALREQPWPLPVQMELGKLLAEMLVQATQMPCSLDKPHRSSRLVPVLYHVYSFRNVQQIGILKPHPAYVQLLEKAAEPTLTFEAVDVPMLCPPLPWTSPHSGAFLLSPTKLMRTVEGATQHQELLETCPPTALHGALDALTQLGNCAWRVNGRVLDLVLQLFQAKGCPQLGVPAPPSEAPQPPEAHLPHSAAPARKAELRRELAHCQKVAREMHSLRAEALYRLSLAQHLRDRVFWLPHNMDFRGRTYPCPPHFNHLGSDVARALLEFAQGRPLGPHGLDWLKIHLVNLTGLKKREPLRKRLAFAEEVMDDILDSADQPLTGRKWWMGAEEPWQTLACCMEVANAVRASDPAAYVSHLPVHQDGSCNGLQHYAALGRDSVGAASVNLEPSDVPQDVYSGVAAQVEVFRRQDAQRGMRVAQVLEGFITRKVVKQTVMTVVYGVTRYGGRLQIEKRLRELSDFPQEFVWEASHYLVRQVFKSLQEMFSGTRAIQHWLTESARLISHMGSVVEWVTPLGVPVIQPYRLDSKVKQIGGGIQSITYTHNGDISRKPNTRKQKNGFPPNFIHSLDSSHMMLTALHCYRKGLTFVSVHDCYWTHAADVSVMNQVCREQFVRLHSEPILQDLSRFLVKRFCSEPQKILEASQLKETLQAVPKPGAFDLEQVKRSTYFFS

One may read the inhibition as the relative decrease from the control value, in per cent. A word on the NOAEL: it is the highest tested level that showed no adverse finding. As to `C[C@@]1(O)[C@H](O)[C@@H](CO)O[C@H]1c1ccc2c(N)ncnn12`, the inhibition in data set [1] turned out to be 21%. In data set [2], the NOAEL at 168 h was below 5 mg/kg/day. The Activity result in data set [3] is given as “Toxic”.
